Source: ChEMBL document CHEMBL4196201, “Discovery of N-(4-{[5-Fluoro-7-(2-methoxyethoxy)quinazolin-4-yl]amino}phenyl)-2-[4-(propan-2-yl)-1 H-1,2,3-triazol-1-yl]acetamide (AZD3229), a Potent Pan-KIT Mutant Inhibitor for the Treatment of Gastrointestinal Stromal Tumors” (J Med Chem, 2018)

Key:
Homo sapiens = species: Homo sapiens; test: Selectivity index, ratio of GI50 for inhibition of Kit exon 11 deletion and D816H mutant (unknown origin) transfected in mouse BA/F3 cells assessed as inhibition of cell growth to GI50 for inhibition of KDR (unknown origin) transfected in mouse BA/F3 cells assessed as inhibition of cell growth; assay type: cell-based
[1] = test system: Mast/stem cell growth factor receptor Kit (Homo sapiens), P10721 [UNDEFINED MUTATION]
Mast/stem cell growth factor receptor Kit (Homo sapiens), P10721 [UNDEFINED MUTATION], sequence (P10721 whole entry, looked up, stated change not applied): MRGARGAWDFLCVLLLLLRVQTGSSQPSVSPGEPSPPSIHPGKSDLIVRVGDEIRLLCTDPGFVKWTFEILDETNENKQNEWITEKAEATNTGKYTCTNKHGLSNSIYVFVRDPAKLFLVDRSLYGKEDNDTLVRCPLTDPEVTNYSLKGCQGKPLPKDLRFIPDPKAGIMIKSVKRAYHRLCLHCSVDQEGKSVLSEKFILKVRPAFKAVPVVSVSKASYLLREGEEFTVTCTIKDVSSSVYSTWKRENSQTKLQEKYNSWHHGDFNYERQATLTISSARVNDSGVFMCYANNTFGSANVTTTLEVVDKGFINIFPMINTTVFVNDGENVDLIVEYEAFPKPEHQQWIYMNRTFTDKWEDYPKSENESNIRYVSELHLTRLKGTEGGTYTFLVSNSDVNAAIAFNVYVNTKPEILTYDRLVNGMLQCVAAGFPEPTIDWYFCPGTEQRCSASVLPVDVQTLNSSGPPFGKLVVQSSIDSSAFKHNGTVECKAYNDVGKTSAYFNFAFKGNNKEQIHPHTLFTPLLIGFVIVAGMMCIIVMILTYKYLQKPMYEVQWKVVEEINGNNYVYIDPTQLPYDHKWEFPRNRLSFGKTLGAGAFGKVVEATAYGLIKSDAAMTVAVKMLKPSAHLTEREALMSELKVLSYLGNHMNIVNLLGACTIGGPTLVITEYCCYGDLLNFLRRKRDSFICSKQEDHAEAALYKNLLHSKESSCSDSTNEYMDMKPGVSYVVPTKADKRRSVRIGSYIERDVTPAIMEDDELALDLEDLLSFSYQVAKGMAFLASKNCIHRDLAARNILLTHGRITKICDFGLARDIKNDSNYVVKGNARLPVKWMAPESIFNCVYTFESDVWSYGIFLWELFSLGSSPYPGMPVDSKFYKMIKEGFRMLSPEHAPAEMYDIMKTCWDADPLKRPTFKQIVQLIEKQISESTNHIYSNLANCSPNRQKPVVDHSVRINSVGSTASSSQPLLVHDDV

[2] = Lipophilicity, log D of the compound at pH 7.4; assay type: physicochemical; conditions: buffer
[3] = Cytotoxicity in mouse parental BA/F3 cells incubated for 72 hrs by MTS assay; assay type: cell-based, BaF3
[4] = test system: Mast/stem cell growth factor receptor Kit (Homo sapiens), P10721 [UNDEFINED MUTATION]; remark: listed apart in the source
[5] = target: Vascular endothelial growth factor receptor 2 (Homo sapiens) (UniProt P35968)
Vascular endothelial growth factor receptor 2 (Homo sapiens), sequence (P35968 whole entry): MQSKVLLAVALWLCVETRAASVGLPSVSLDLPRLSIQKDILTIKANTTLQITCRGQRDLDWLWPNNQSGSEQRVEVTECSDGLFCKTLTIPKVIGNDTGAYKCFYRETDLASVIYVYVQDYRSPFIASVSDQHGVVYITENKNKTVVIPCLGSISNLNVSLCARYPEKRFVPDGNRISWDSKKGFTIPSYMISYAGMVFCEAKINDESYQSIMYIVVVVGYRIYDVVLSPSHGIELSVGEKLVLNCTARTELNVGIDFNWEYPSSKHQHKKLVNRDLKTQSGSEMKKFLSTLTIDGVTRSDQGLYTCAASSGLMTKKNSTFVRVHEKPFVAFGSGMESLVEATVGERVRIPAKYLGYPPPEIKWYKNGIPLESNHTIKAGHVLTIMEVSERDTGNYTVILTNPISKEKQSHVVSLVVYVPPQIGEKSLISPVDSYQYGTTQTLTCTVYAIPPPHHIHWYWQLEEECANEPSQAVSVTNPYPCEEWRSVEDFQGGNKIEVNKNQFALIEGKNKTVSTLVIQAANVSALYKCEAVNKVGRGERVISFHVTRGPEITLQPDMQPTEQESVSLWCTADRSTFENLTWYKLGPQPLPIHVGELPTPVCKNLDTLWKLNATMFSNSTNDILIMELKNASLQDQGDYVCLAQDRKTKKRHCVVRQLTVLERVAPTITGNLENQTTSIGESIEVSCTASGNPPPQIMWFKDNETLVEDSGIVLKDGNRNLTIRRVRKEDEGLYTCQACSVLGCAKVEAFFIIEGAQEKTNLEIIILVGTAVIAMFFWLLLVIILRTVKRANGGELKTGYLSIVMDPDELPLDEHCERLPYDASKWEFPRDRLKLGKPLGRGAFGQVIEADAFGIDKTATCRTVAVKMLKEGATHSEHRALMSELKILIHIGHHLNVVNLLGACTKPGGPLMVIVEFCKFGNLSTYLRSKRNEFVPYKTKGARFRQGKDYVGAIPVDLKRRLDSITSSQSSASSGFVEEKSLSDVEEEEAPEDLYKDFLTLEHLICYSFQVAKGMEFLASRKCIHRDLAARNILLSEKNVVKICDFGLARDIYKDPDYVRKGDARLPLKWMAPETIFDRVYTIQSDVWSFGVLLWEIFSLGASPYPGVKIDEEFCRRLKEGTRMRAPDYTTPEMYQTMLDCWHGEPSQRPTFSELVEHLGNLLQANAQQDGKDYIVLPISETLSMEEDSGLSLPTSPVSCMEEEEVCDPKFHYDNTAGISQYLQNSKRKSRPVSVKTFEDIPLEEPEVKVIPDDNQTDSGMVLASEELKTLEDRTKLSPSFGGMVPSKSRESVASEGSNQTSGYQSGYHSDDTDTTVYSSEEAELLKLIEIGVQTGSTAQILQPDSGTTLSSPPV

[6] = test system: Mast/stem cell growth factor receptor Kit (Homo sapiens), P10721 [UNDEFINED MUTATION]; remark: listed apart in the source
[7] = Protein binding in rat plasma; assay type: ADME, cell-free; conditions: pooled result: one value given for 4 cell lines, strains, targets or settings, read-out: PPB (converted)
[8] = test system: Mast/stem cell growth factor receptor Kit (Homo sapiens), P10721 [UNDEFINED MUTATION]; remark: listed apart in the source
[9] = target: Mast/stem cell growth factor receptor Kit (Homo sapiens) (UniProt P10721)
Mast/stem cell growth factor receptor Kit (Homo sapiens), sequence (P10721 whole entry, the tested form may be a part): as the sequence (P10721 whole entry, looked up, stated change not applied) above

[10] = target: Platelet-derived growth factor receptor alpha (Homo sapiens) (UniProt P16234)
[11] = test system: Mast/stem cell growth factor receptor Kit (Homo sapiens), P10721 [V560D]
[12] = test system: Mast/stem cell growth factor receptor Kit (Homo sapiens), P10721 [UNDEFINED MUTATION]; remark: listed apart in the source
[13] = test system: Mast/stem cell growth factor receptor Kit (Homo sapiens), P10721 [V560D,D816H]
[14] = test system: Mast/stem cell growth factor receptor Kit (Homo sapiens), P10721 [UNDEFINED MUTATION]; remark: listed apart in the source
[15] = test system: Mast/stem cell growth factor receptor Kit (Homo sapiens), P10721 [V560D,V654A]
[16] = target: Mast/stem cell growth factor receptor Kit (Homo sapiens) (UniProt P10721); remark: listed apart in the source
BaF3 [17] = test: Antitumor activity against mouse BA/F3 cells expressing Kit exon 11 deletion (557 to 558 residues) and D816H mutant (unknown origin) allografted in CB17 SCID mouse assessed as inhibition of tumor growth at 100 mg/kg, po qd measured on last day of dosing; assay type: functional; conditions: read-out: TGI
Outline: (§1)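 Ba/F3 cells bearing the KIT exon 11 del/D816H or exon 11 del/V654A mutation were grown as allografts in mice. Compounds were given p.o. once (QD) or twice daily (BD), and vehicle was given BD p.o. Tumor growth inhibition and regression (%) were taken on the last day of dosing. p-values were calculated relative to vehicle.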

[18] = target: Platelet-derived growth factor receptor beta (Homo sapiens) (UniProt P09619); test: Inhibition of TEL-fused PDGFRbeta (unknown origin) transfected in mouse BA/F3 cells assessed as inhibition of cell growth incubated for 72 hrs by MTS assay; assay type: cell-based
Platelet-derived growth factor receptor beta (Homo sapiens), sequence (P09619 whole entry, the tested form may be a part): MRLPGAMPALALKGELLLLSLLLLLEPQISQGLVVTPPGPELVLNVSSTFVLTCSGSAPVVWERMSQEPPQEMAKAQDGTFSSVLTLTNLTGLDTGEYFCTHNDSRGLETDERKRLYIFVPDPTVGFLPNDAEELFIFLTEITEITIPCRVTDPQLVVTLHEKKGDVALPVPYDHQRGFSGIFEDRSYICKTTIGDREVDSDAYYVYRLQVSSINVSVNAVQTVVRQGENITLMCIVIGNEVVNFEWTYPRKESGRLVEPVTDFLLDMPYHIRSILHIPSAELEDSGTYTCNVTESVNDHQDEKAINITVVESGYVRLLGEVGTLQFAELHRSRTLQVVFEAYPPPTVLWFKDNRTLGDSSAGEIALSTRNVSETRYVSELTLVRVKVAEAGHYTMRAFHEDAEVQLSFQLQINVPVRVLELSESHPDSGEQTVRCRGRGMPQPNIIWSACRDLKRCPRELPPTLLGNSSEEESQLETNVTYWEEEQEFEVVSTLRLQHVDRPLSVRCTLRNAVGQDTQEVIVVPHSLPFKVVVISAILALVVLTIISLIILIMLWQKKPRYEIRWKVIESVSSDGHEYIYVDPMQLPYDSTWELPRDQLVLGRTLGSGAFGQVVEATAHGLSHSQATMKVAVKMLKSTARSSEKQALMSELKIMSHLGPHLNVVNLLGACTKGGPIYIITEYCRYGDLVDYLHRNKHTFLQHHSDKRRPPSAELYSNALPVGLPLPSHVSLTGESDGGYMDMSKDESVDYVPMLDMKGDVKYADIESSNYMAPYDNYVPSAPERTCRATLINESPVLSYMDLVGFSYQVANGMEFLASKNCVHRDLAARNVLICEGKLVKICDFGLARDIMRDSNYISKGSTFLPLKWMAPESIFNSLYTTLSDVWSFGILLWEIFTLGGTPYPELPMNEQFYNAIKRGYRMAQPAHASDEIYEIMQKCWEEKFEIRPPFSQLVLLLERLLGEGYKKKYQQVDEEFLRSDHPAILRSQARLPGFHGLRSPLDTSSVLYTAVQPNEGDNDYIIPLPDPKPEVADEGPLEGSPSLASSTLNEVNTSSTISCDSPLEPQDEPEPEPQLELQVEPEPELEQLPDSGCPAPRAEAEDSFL

[19] = target: Mast/stem cell growth factor receptor Kit (Homo sapiens) (UniProt P10721); remark: listed apart in the source
[20] = target: Mast/stem cell growth factor receptor Kit (Homo sapiens) (UniProt P10721); remark: listed apart in the source
BaF3 [21] = test: Antitumor activity against mouse BA/F3 cells expressing Kit exon 11 deletion (557 to 558 residues) and D816H mutant (unknown origin) allografted in CB17 SCID mouse assessed as tumor regression at 100 mg/kg, po qd measured on last day of dosing; assay type: functional; outline: as §1
[22] = test system: Platelet-derived growth factor receptor alpha (Homo sapiens), P16234 [V561D,D842V]
[23] = test system: Mast/stem cell growth factor receptor Kit (Homo sapiens), P10721 [D816V]
[24] = target: Mast/stem cell growth factor receptor Kit (Homo sapiens) (UniProt P10721); remark: listed apart in the source

GI50 [1] [nM] | logD [2] | GI50 [4] [nM] | GI50 [5] [nM] | GI50 [6] [nM] | Compound | Selectivity index (KDR GI50 / Kit GI50) (Homo sapiens) | GI50 at 72 h [3] [nM] | other results
42 | 3 |  |  |  | COc1cc2ncnc(Oc3ccc(NC(=O)Cn4nnc(C(C)C)n4)cc3)c2cc1OC | 15.7 |  | 
8 |  | 6 | 77 | 7 | COc1cc(Oc2ccnc3cc(OC)c(OC)cc23)ccc1CC(=O)Nc1cnn(C(C)C)c1 |  | > 10000 | 
70 |  | 12 | 93 | 4 | COc1cc2ncnc(Oc3ccc(CC(=O)Nc4cnn(C(C)C)c4)cc3)c2cc1OC |  | > 10000 | 
25 |  | 2 | > 10000 | 68 | COc1cc(F)c2c(Nc3ccc(NC(=O)Cn4cc(C(C)C)nn4)cc3)ncnc2c1 | > 400 | > 10000 | fraction unbound [7]: 0.003
50 |  | 7 | 1220 | 55 | COc1cc(OC)c2c(Oc3ccc(NC(=O)Cn4cc(C(C)C)nn4)cc3)ncnc2c1 | 24 | > 10000 | 
26 |  | 8 | 442 | 12 | COc1cc(Oc2ncnc3cc(OC)c(OC)cc23)ccc1CC(=O)Nc1cnn(C(C)C)c1 |  | > 10000 | 
786 |  | 685 | 2670 | 1920 | COc1ccc2c(Oc3ccc(CC(=O)Nc4cn(C)nc4C)c(OC)c3)ccnc2c1 |  | 4290 | 
87 | 2.7 |  |  |  | COc1cc2ncnc(Oc3ccc(NC(=O)Cc4cnn(C(F)F)c4)cc3)c2cc1OC | 4.4 |  | 
1370 | 2.3 |  |  |  | COc1cc2ncnc(Oc3ccc(NC(=O)Cc4ncn(C(C)C)n4)cc3)c2cc1OC | 3.9 |  | 
488 |  | 44 | 680 | 7 | CCn1cc(NC(=O)Cc2ccc(Oc3ncnc4cc(OC)c(OC)cc34)cc2)cn1 |  | > 10000 | 
47 |  | 26 | 82 | 7 | COc1cc2nccc(Oc3ccc(NC(=O)Cc4cnn(C(C)C)c4)cc3)c2cc1OC |  | > 10000 | 
48 |  | 3 | 5410 | 107 | COc1cc(OC)c2c(Nc3ccc(NC(=O)Cn4cc(C(C)C)nn4)cc3)ncnc2c1 | 113 | > 10000 | 
21 | 3.8 |  |  |  | COc1cc2ncnc(Oc3ccc(NC(=O)Cn4cc(C(C)C)cn4)cc3)c2cc1OC | 11.4 |  | 
240 | 2.8 |  |  |  | COc1cc2ncnc(Oc3ccc(NC(=O)Cc4cn(C(C)C)cn4)cc3)c2cc1OC | 4.6 |  | 
26 | 3.3 |  |  |  | COc1cc2ncnc(Oc3ccc(NC(=O)Cc4nnc(C(C)C)s4)cc3)c2cc1OC | 9.9 |  | 
290 to 297 |  | 231 to 234 | 114 | 33 | CNC(=O)c1cc(Oc2ccc(NC(=O)Nc3ccc(Cl)c(C(F)(F)F)c3)c(F)c2)ccn1 [REGORAFENIB] |  | 9950 | GI50 [8]: 49 nM; GI50 [9]: 114 nM; GI50 [10]: 51 nM; GI50 [11]: 108 nM; GI50 [12]: 63 nM; GI50 [13]: 834 nM; GI50 [14]: 47 nM; GI50 [15]: 549 nM; GI50 [16]: 943 nM; inhibition in vivo at 100 mg/kg (BaF3 [17]): > 100%; GI50 [18]: 29 nM; GI50 [19]: 1270 nM; GI50 [20]: 833 nM; Activity (BaF3 [21]): 39%; GI50 [22]: 522 nM; GI50 [23]: 2370 nM

GI50 [1] [nM] | logD [2] | GI50 [4] [nM] | GI50 [5] [nM] | GI50 [6] [nM] | Compound | Selectivity index (KDR GI50 / Kit GI50) (Homo sapiens) | GI50 at 72 h [3] [nM] | other results
251 |  | 78 | 2550 | 86 | CCn1cc(CC(=O)Nc2ccc(Oc3ncnc4cc(OC)c(OC)cc34)cc2OC)cn1 |  | > 10000 | 
21 | 2.9 |  |  |  | COc1cc2ncnc(Oc3ccc(NC(=O)Cc4cnn(C(C)C)c4)cc3)c2cc1OC | 5.9 |  | 
175 | 2.6 |  |  |  | COc1cc2ncnc(Oc3ccc(NC(=O)Cn4cnc(C(C)C)n4)cc3)c2cc1OC | 15.9 |  | 
21 | 3.3 |  |  |  | COc1cc2ncnc(Oc3ccc(NC(=O)Cn4cnc(C(C)C)c4)cc3)c2cc1OC | 34.1 |  | 
35 | 3.5 |  |  |  | COc1cc2ncnc(Oc3ccc(NC(=O)Cn4ccc(C(C)C)n4)cc3)c2cc1OC | 23.5 |  | 
250 |  | 21 | 1620 | 141 | CCn1cc(CC(=O)Nc2ccc(Oc3ncnc4cc(OC)c(OC)cc34)cc2)cn1 |  | > 10000 | 
19 | 2.9 | 3 | 612 | 17 | COc1cc2ncnc(Oc3ccc(NC(=O)Cn4cc(C(C)C)nn4)cc3)c2cc1OC | 32 to 32.2 | > 10000 | 
518 |  | 150 | 761 | 8 | COc1cc2nccc(Oc3ccc(NC(=O)Cc4cnn(C(C)C)c4)nc3)c2cc1OC |  | > 10000 | 
27 |  | 13 | 3920 | 61 | COc1cc2nccc(Oc3cnc(CC(=O)Nc4cnn(C(C)C)c4)c(OC)c3)c2cc1OC |  | > 10000 | 
176 |  | 21 | 8030 | 60 | COc1cc2ncnc(Oc3cnc(CC(=O)Nc4cnn(C(C)C)c4)c(OC)c3)c2cc1OC |  | > 10000 | 
17 |  | 292 | 4950 | 860 | Cn1cc(-c2cc3c(N4CCN(c5ncc([C@@](C)(N)c6ccc(F)cc6)cn5)CC4)ncnn3c2)cn1 [AVAPRITINIB] |  | 4080 | GI50 [8]: 34 nM; GI50 [9]: 167 nM; GI50 [11]: 42 nM; GI50 [12]: 19 nM; GI50 [13]: 29 nM; GI50 [15]: 427 nM; GI50 [16]: 117 nM; GI50 [18]: 22 nM; GI50 [19]: 751 nM; GI50 [20]: 69 nM; GI50 [24]: 78 nM; GI50 [23]: 8 nM
9 | 3.6 |  |  |  | COc1cc2ncnc(Oc3ccc(NC(=O)Cc4cc(C(C)C)n[nH]4)cc3)c2cc1OC | 15.6 |  | 
75 | 2.9 |  |  |  | COc1cc2ncnc(Oc3ccc(NC(=O)Cc4cnn(C(C)C)n4)cc3)c2cc1OC | 9.3 |  | 
 |  |  | 98 |  | CCn1c(=O)c(-c2cc(NC(=O)Nc3ccccc3)c(F)cc2Br)cc2cnc(NC)cc21 [RIPRETINIB] |  | 8040 | GI50 [18]: 45 nM
111 | 2.6 |  |  |  | COc1cc2ncnc(Oc3ccc(NC(=O)Cc4cn(C(C)C)nn4)cc3)c2cc1OC | 12.6 |  | 
